# Hits are enriched below; roughly 4.9% of the tested compounds scored in any of these assays.
# APP 5'UTR act – activators of APP 5'UTR luciferase reporter, primary screen, SH-SY5Y cells; AID 1276, 2008; activation, % at 2 µM; SH-SY5Y APP 5'UTR luciferase reporter, luminescence; zero percent = DMSO vehicle wells; 190,000 tested, 1% active;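 active means activation above a set limit, based on mean plus 3 SD of controls, cut at about 140% in these data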
# STAT1 activator – STAT1 signaling activators, primary screen, cell-based, HTS, luciferase reporter; NIH 3T3 STAT1-luciferase reporter, IFN-gamma, luminescence; 100% = IFN-gamma alone, no compound; activation (% of control), % at 5.5 µM; 200,000 tested, 2.6% active;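 active means activation above the screen-wide mean activation plus 3 SD, cut at about 130% in these data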;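 further: raw ratio to IFN-gamma control signal so 100% means no change and 0% no light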
# NF-kB neuron act – activators of NF-kB expression in neurons, primary screen, cell-based, HTS. human neuronal cells, NF-kB reporter expression; stronger effect = higher value. fold change at 12.5 µM. 190,000 tested, 1.6% active; in the data active means fold change above about 3.3
# STAT3 blocker – IL-6 driven STAT3 reporter inhibitors, primary screen, U3A cells, luciferase, luminescence, MLSCN library; IL-6 STAT3-luciferase reporter; host cell line lacks STAT1; inhibition, % at 5.5 µM; 190,000 tested, 0.89% active;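 active means inhibition above the mean inhibition across all screened compounds plus 3 SD, cut at about 44% in these data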;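 further: 0% = DMSO only wells and 100% = 100 µM nifuroxazide control wells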
# STAT1 inh – STAT1 signaling inhibitors, primary screen, cell-based, HTS, luciferase reporter; NIH 3T3 STAT1-luciferase reporter, IFN-gamma, luminescence; 200,000 tested, 0.35% active; AID 920, 2007; inhibition, % at 5.5 µM;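 active means inhibition above a set limit, the mean inhibition across all tested compounds plus 3 SD, cut at about 34% in these data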;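 further: 0% = IFN-gamma with DMSO and 100% = IFN-gamma with 300 µM nifuroxazide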
# STAT3 activator – IL-6 driven STAT3 reporter potentiators, primary screen, U3A cells, luciferase, luminescence, MLSCN library; IL-6 STAT3-luciferase reporter; 100% = signal with IL-6 EC80 alone; activation (% of control), % at 5.6 µM; 190,000 tested, 0.91% active; AID 871, 2007;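 active means activation above the screen-wide mean of compound activation plus 3 SD, cut at about 130% in these data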;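 further: 0% = background luminescence of wells with medium and substrate only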
#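 Material: STAT1-lacking human U3A cells, STAT3 luciferase reporter | Benchmarks: IL-6-only wells as 100% reference | Probe or stimulus: IL-6 (33 ng/mL) | Timing: Compound 1 h, then IL-6 6 h at 37 °C | Detection: Luminescence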
# * marks the source's active call; other numbers are inactive results; / = no result shown.
SMILES,APP 5'UTR act,STAT1 activator,NF-kB neuron act,STAT3 blocker,STAT1 inh,STAT3 activator
C/C(=C\C(=O)c1ccncc1)Nc1ccccc1O,7.6,98.4,6.04*,28.7,1.7,82.5
c1ccc(-c2noc(-c3cccc4ccccc34)n2)cc1,99.7,141.6*,6.14*,-100.4,-45.6,192.3*
Nc1cc([N+](=O)[O-])ccc1Nc1ccccc1,9.9,88.7,0.9,-4.8,11.0,108.3
C(=C\c1ccc2ccccc2n1)/c1ccccc1,175.5*,/,/,/,/,/
CCCCCCC(=O)NC(Nc1ccc(S(N)(=O)=O)cc1)C(Cl)(Cl)Cl (configuration not stated),-21.9,95.5,1.18,1.9,4.8,98.7
Cc1ccc(NC(=O)C2CCCN2S(=O)(=O)c2ccc3c(c2)n(C)c(=O)c(=O)n3C)cc1C (configuration not stated),12.6,98.8,0.78,-7.3,1.3,106.2
Clc1ccc(-n2ncc3c(NCCN4CCOCC4)ncnc32)cc1,99.4,97.2,0.87,24.8,-5.9,80.4
CN(C)S(=O)(=O)c1ccc(C(=O)NCCSc2ccc(Br)cc2)cc1,-6.7,96.0,0.95,4.8,3.8,97.0
O=C(Nc1ccc(-c2nc3cc(Cl)ccc3o2)cc1)C1CCCO1 (configuration not stated),74.2,149.5*,2.33,14.3,-53.6,87.3
CCCCCn1c(=O)[nH]c2cc(C(=O)NCc3ccc4c(c3)OCO4)ccc2c1=O,-0.2,103.4,1.14,16.3,-3.7,91.1
Oc1ccccc1CNc1cnc2ccccc2c1,71.2,102.7,3.56*,21.4,-5.9,84.7
COc1ccc(N(CCCN2C(=O)c3cccc4cccc(c34)C2=O)C(=O)c2ccncc2)cc1,3.5,129.7*,0.9,-13.8,-33.7,112.6
C/C(=N\Nc1ccc(F)cc1F)c1ccc(N2CCOCC2)cc1,17.1,113.6,1.23,-29.7,-15.0,133.5*
C/C(=N\NC(=S)NCc1ccccc1)c1ccc(C)o1,3.6,92.3,1.39,7.7,7.0,97.2
O=C(c1cccc(S(=O)(=O)N2CCc3ccccc32)c1)N1CCN(c2ccccn2)CC1,-5.5,92.7,0.99,7.9,5.6,95.1
CN(C)c1nc(Nc2ccc(Cl)cc2)nc(OCC#N)n1,0.3,86.7,0.61,-37.1,14.5,135.5*
CN(CCC#N)C(=O)COC(=O)c1ccc(Cl)c(S(=O)(=O)N(C)c2ccccc2)c1,-7.1,102.0,1.08,16.8,-4.2,91.2
CSc1cccc(NC(=O)/C=C/c2ccccc2)c1,109.1,133.2*,2.74,4.6,-36.4,96.6
COc1cc2c(cc1OC)C(c1ccc3c(c1)OCO3)C1=C(CC(C)(C)CC1=O)N2 (configuration not stated),-3.3,94.6,0.82,9.9,5.9,94.9
O=S(=O)(c1ccc2oc3ccccc3c2c1)N1CCCC1,-12.1,97.9,1.06,0.6,2.2,100.4
CCCCCCOc1ccc(-c2ccc(C#N)cn2)cc1,14.3,109.5,0.98,15.2,-6.6,94.2
Cc1nc2c(C(=O)N3CCCCC3)cnn2c(C)c1Cc1ccccc1F,132.1,137.6*,1.45,-14.3,-41.4,121.5
O=C(CCc1nnc(-c2ccccc2)o1)NC1CCCCC1,23.3,130.5*,1.85,-4.8,-35.2,106.1
CCOc1cccc2cc(-c3csc(NC(=O)CCC(=O)N4CCC(C)CC4)n3)c(=O)oc12,-5.2,98.4,1.09,2.9,1.7,97.7
O=C(Nc1nccs1)c1sc2ccccc2c1Cl,234.5*,105.9,7.01*,38.4,-6.4,69.0
COCCNC(=O)/C(C#N)=C/c1cc(C)n(C2CCCCC2)c1C,144.5*,134.5*,3.05,18.5,-37.7,86.5
c1ccc(Sc2ncnc3c2oc2ccccc23)nc1,67.8,132.1*,2.32,-0.6,-35.0,103.3
COc1ccc(/C=C/C(=O)c2ccc(OC)cc2OC)c(OC)c1,7.7,98.4,1.47,/,0.5,/
CC1(C)CN(c2ccsc2C(=O)O)C1=O,-1.8,99.8,0.84,-7.9,-3.1,110.7
CSc1ccc(C(=O)/C=C/c2ccc(N)cc2)cc1,116.8,113.5,10*,5.5,-15.1,97.6

# Screens: PubChem, several laboratories
